ChEMBL document CHEMBL1143370, “Effect of fluorination on the pharmacological profile of 11beta isomers of fulvestrant in breast carcinoma cells” (J Med Chem, 2009)
Activity calls are given as the source filed them. The calls are words filed in the database; no cut-off is given here.

Legend:
[1] = molecular target: T1, Estrogen receptor (Homo sapiens) (UniProt P03372); experiment: Binding affinity to estrogen receptor alpha in human MCF7 cells assessed as inhibition of [3H]E2 accumulation after 45 mins by whole cell competition binding assay; assay type: cell-based
T1 sequence (whole entry): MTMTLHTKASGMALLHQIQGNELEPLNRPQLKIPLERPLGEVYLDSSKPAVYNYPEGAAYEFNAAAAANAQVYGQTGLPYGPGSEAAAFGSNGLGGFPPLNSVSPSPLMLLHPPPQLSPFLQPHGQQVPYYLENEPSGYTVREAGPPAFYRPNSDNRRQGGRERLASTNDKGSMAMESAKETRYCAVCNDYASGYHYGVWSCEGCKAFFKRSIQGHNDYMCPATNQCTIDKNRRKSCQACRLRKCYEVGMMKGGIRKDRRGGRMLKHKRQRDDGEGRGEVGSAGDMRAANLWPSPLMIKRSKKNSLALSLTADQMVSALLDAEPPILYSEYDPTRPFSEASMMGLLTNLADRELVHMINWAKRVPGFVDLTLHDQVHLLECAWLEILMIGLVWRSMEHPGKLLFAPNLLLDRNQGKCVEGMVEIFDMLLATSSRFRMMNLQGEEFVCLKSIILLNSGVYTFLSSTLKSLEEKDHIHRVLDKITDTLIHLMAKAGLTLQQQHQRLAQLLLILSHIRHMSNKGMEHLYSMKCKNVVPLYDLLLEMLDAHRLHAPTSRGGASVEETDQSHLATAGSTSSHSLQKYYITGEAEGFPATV
Summary of the method: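 Intact MCF-7 cells incubated 45 min with [3H]E2 at 1 nM, alone (control) or with competitor at 1 nM to 1 µM; cellular [3H]E2 accumulation measured, with unlabeled E2 as reference.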

MCF7 [2] = experiment: Down regulation of estrogen receptor alpha expression in human MCF7 cells at 100 nM after 24 hrs by immunofluorescence staining; assay type: functional, cell-based
Summary of the method: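 MCF-7 cells treated 24 h at 100 nM, untreated control; ERα shown by immunofluorescence with HC-20 antiserum, Texas Red labeling.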

MCF7 [3] = experiment: Antiproliferative activity against human MCF7 cells after 3 days at 10 nM by crystal violet staining; assay type: functional, cell-based
MCF7 [4] = experiment: Antiproliferative activity against estradiol-stimulated human MCF7 cells after 3 days at 10 nM by crystal violet staining; assay type: functional, cell-based
[5] = molecular target: T1, Estrogen receptor (Homo sapiens); experiment: Antiestrogenic activity at human recombinant estrogen receptor alpha assessed as inhibition of recruitment of LxxLL-containing coactivators after 30 mins by ELISA in absence of estradiol
[6] = molecular target: T1, Estrogen receptor (Homo sapiens); experiment: Displacement of [3H]estradiol from human recombinant estrogen receptor alpha by radiometric assay relative to estradiol
Summary of the method: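 Purified recombinant human ERα; competition with [3H]E2 binding at 0 °C; inhibition curves give relative binding affinity (RBA).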

[7] = molecular target: T1, Estrogen receptor (Homo sapiens); experiment: Antiestrogenic activity at human recombinant estrogen receptor alpha assessed as inhibition of recruitment of LxxLL-containing coactivators after 30 mins by ELISA in presence of estradiol
MCF7 [8] = experiment: Down regulation of estrogen receptor alpha expression in human MCF7 cells after 24 hrs by Western blot analysis; assay type: functional, cell-based
Summary of the method: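 MCF-7 breast carcinoma cells exposed to increasing concentrations of each compound for 24 h, with untreated control cultures kept in parallel. Equal amounts of solubilized protein were analysed for ERα by Western blotting. The experiment was done twice.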

MCF7 [9] = experiment: Down regulation of estrogen receptor alpha expression in human MCF7 cells after 24 hrs by Western blot analysis in presence of 3,17beta-dihydroxy-11beta-[4,4,5,5,6,6,7,7-octafluoro-9-(4,4,5,5,5-pentafluoropentane-1-sulfinyl)nonyl]estra-1,3,5(10)-triene; assay type: functional, cell-based
Summary of the method: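 MCF-7 cells exposed 24 h to increasing concentrations, untreated cultures run in parallel; equal amounts of solubilized protein Western blotted for ERα; experiment done twice.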

MCF7 [10] = experiment: Suppression of estradiol-induced down regulation of estrogen receptor alpha expression in human MCF7 cells at 1 uM after 24 hrs by immunofluorescence staining; assay type: functional, cell-based
Summary of the method: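 ERα immunofluorescence (HC-20 antiserum, Texas Red) in MCF-7 cells after 24 h with E2 at 1 nM and/or compound at 1 µM; untreated control included.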

MCF7 [11] = experiment: Suppression of estradiol-induced down regulation of estrogen receptor alpha expression in human MCF7 cells at 1 uM after 24 hrs by Western blot analysis; assay type: functional, cell-based
Summary of the method: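 Western blot of ERα in MCF-7 cells after 24 h with compound at 1 µM, alone or with 10 nM E2; equal protein loading; experiment done twice.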

Which Activity [1] does the source give for `C[C@]12C[C@H](CCCCCCCCC[S+]([O-])CCCC(F)(F)C(F)(F)F)[C@@H]3c4ccc(O)cc4CC[C@H]3[C@@H]1CC[C@@H]2O` (stereo partly specified) here?
The Activity was “Active”.

And the Activity (MCF7 [2])?
Its Activity is “Active”.

And the Activity (MCF7 [3])?
Its Activity is “Active”.

And the Activity (MCF7 [4])?
Its Activity is “Active”.

And the Activity [5]?
The Activity was “Active”.

And the relative binding affinity (RBA) [6]?
The relative binding affinity (RBA) was 6.

What about the Activity [7] of the same compound?
Its Activity is “Active”.

What about the Activity (MCF7 [8]) of the same compound?
Its Activity is “Active”.

`C[C@]12CC[C@@H]3c4ccc(O)cc4C[C@@H](CCCCCCCCC[S+]([O-])CCCC(F)(F)C(F)(F)F)[C@H]3[C@@H]1CC[C@@H]2O` (stereo partly specified) was tested. Which Activity (MCF7 [2]) did it give?
Its Activity is “Active”.

And the Activity (MCF7 [3])?
The Activity was “Active”.

And the Activity (MCF7 [4])?
Its Activity is “Active”.

What about the relative binding affinity (RBA) [6] of the same compound?
Its relative binding affinity (RBA) is 10.

What about the Activity (MCF7 [8]) of the same compound?
The Activity was “Active”.

For `C[C@]12C[C@H](CCCC(F)(F)C(F)(F)C(F)(F)C(F)(F)CC[S+]([O-])CCCC(F)(F)C(F)(F)F)[C@@H]3c4ccc(O)cc4CC[C@H]3[C@@H]1CC[C@@H]2O` (stereo partly specified), which Activity (MCF7 [2]) is on record?
The Activity was “inactive”.

What about the Activity (MCF7 [9]) of the same compound?
Its Activity is “inactive”.

And the Activity (MCF7 [3])?
The Activity was “Active”.

And the Activity [5]?
Its Activity is “Active”.

What about the Activity (MCF7 [10]) of the same compound?
The Activity was “Active”.

What about the relative binding affinity (RBA) [6] of the same compound?
The relative binding affinity (RBA) was 2.

What about the Activity [7] of the same compound?
The Activity was “Active”.

And the Activity (MCF7 [11])?
Its Activity is “Active”.
